Data from ChEMBL document CHEMBL3044653, “Synthesis and herbicidal activity of 2-(substituted phenoxyacetoxy)alkyl-5,5-dimethyl-1,3,2-dioxaphosphinan-2-one” (J Agric Food Chem, 2012).

How the values were obtained:
[1] = test system: Chenopodium album; test: Post-emergence herbicidal activity against Chenopodium album assessed as inhibition at 150 g/hectare by green house assay; assay type: functional
[2] = test system: Chenopodium album; test: Post-emergence herbicidal activity against Chenopodium album assessed as inhibition at 75 g/hectare by green house assay; assay type: functional
[3] = test system: Brassica rapa subsp. chinensis; test: Post-emergence herbicidal activity against Brassica rapa subsp. chinensis assessed as inhibition at 150 g/hectare by green house assay; assay type: functional
[4] = test system: Brassica rapa subsp. oleifera; test: Post-emergence herbicidal activity against Brassica rapa subsp. oleifera assessed as inhibition at 150 g/hectare by green house assay; assay type: functional
[5] = test system: Brassica rapa subsp. oleifera; test: Post-emergence herbicidal activity against Brassica rapa subsp. oleifera assessed as inhibition at 75 g/hectare by green house assay; assay type: functional
[6] = test system: Brassica rapa subsp. chinensis; test: Post-emergence herbicidal activity against Brassica rapa subsp. chinensis assessed as inhibition at 75 g/hectare by green house assay; assay type: functional
[7] = test system: Brassica juncea; test: Post-emergence herbicidal activity against Brassica juncea assessed as inhibition at 75 g/hectare by green house assay; assay type: functional
[8] = test system: Ipomoea nil; test: Post-emergence herbicidal activity against Ipomoea nil (Japanese morning glory) assessed as inhibition at 150 g/hectare by green house assay; assay type: functional
[9] = test system: Brassica juncea; test: Post-emergence herbicidal activity against Brassica juncea assessed as inhibition at 150 g/hectare by green house assay; assay type: functional
[10] = test system: Ammannia baccifera; test: Post-emergence herbicidal activity against Ammannia baccifera assessed as inhibition at 75 g/hectare by green house assay; assay type: functional
[11] = test system: Pontederia vaginalis; test: Post-emergence herbicidal activity against Monochoria vaginalis assessed as inhibition at 75 g/hectare by green house assay; assay type: functional
[12] = test system: Amaranthus retroflexus; test: Post-emergence herbicidal activity against Amaranthus retroflexus assessed as inhibition at 75 g/hectare by green house assay; assay type: functional
[13] = test system: Pontederia vaginalis; test: Post-emergence herbicidal activity against Monochoria vaginalis assessed as inhibition at 150 g/hectare by green house assay; assay type: functional
[14] = test system: Brassica oleracea; test: Post-emergence herbicidal activity against Brassica oleracea assessed as inhibition at 75 g/hectare by green house assay; assay type: functional
[15] = test system: Radish; test: Post-emergence herbicidal activity against Raphanus sativus (radish) assessed as inhibition at 150 g/hectare by green house assay; assay type: functional
[16] = test system: Amaranthus retroflexus; test: Post-emergence herbicidal activity against Amaranthus retroflexus assessed as inhibition at 150 g/hectare by green house assay; assay type: functional
[17] = test system: Radish; test: Post-emergence herbicidal activity against Raphanus sativus (radish) assessed as inhibition at 75 g/hectare by green house assay; assay type: functional
[18] = test system: Ipomoea nil; test: Post-emergence herbicidal activity against Ipomoea nil (Japanese morning glory) assessed as inhibition at 75 g/hectare by green house assay; assay type: functional
[19] = test system: Ammannia baccifera; test: Post-emergence herbicidal activity against Ammannia baccifera assessed as inhibition at 150 g/hectare by green house assay; assay type: functional
[20] = test system: Brassica oleracea; test: Post-emergence herbicidal activity against Brassica oleracea assessed as inhibition at 150 g/hectare by green house assay; assay type: functional
[21] = test system: Abutilon theophrasti; test: Post-emergence herbicidal activity against Abutilon theophrasti (velvetleaf) assessed as inhibition at 150 g/hectare treated at two-leaf stage by green house assay; assay type: functional
How it was run: (§1)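 Greenhouse postemergence spray of diluted formulation solutions onto broadleaf weeds at the two-leaf stage. Primary screen at 150 g ai/ha, with selected compounds retested at 75 and 37.5 g ai/ha. Abutilon was tested at 150 g ai/ha only. Read-out is percent herbicidal damage relative to an untreated control.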

[22] = test system: Echinochloa crus-galli; test: Post-emergence herbicidal activity against Echinochloa crus-galli (barnyard grass) assessed as inhibition at 150 g/hectare treated at one-leaf stage by green house assay; assay type: functional
How it was run: (§2)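 Monocot weeds were sprayed postemergence in the greenhouse at the one-leaf stage with diluted formulation solutions. Primary dose was 150 g ai/ha, with follow-up doses of 75 and 37.5 g ai/ha for selected compounds. Activity is scored as percent herbicidal damage compared with an untreated control.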

[23] = test system: Digitaria sanguinalis; test: Post-emergence herbicidal activity against Digitaria sanguinalis (hairy crabgrass) assessed as inhibition at 150 g/hectare treated at one-leaf stage by green house assay; assay type: functional; how it was run: as §2
[24] = test system: Amaranthus retroflexus; test: Post-emergence herbicidal activity against Amaranthus retroflexus assessed as inhibition at 75 g/hectare treated at two-leaf stage by green house assay; assay type: functional; how it was run: as §1
[25] = test system: Setaria viridis; test: Post-emergence herbicidal activity against Setaria viridis (green foxtail) assessed as inhibition at 75 g/hectare treated at one-leaf stage by green house assay; assay type: functional; how it was run: as §2
[26] = test system: Zea mays; test: Toxicity in Zea mays (maize) plant assessed as inhibition at 150 g/hectare; assay type: organism-based; conditions: in vivo
How it was run: (§3)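 For crop selectivity, conventional crop varieties were planted in 12 cm diameter plots and given a postemergence treatment at 150 g ai/ha. Injury was scored as percent inhibition, with 0–10% classed as safe to the crop.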

[27] = test system: Triticum aestivum; test: Toxicity in Triticum aestivum (wheat) plant assessed as inhibition at 150 g/hectare; assay type: organism-based; conditions: in vivo; how it was run: as §3
[28] = test system: Brassica juncea; test: Post-emergence herbicidal activity against Brassica juncea assessed as inhibition at 37.5 g/hectare treated at two-leaf stage by green house assay; assay type: functional; how it was run: as §1
[29] = test system: Digitaria sanguinalis; test: Post-emergence herbicidal activity against Digitaria sanguinalis (hairy crabgrass) assessed as inhibition at 75 g/hectare treated at one-leaf stage by green house assay; assay type: functional; how it was run: as §2
[30] = test system: Oryza sativa; test: Toxicity in Oryza sativa (rice) plant assessed as inhibition at 150 g/hectare; assay type: organism-based; conditions: in vivo; how it was run: as §3
[31] = test system: Digitaria sanguinalis; test: Post-emergence herbicidal activity against Digitaria sanguinalis (hairy crabgrass) assessed as inhibition at 37.5 g/hectare treated at one-leaf stage by green house assay; assay type: functional; how it was run: as §2
[32] = test system: Eclipta prostrata; test: Post-emergence herbicidal activity against Eclipta prostrata assessed as inhibition at 75 g/hectare treated at two-leaf stage by green house assay; assay type: functional; how it was run: as §1
[33] = test system: Gossypium hirsutum; test: Toxicity in Gossypium hirsutum (cotton) plant assessed as inhibition at 150 g/hectare; assay type: organism-based; conditions: in vivo; how it was run: as §3
[34] = test system: Amaranthus retroflexus; test: Post-emergence herbicidal activity against Amaranthus retroflexus assessed as inhibition at 37.5 g/hectare treated at two-leaf stage by green house assay; assay type: functional; how it was run: as §1
[35] = test system: Brassica napus; test: Toxicity in Brassica napus (oilseed rape) assessed as inhibition at 150 g/hectare; assay type: functional; how it was run: as §3
[36] = test system: Setaria viridis; test: Post-emergence herbicidal activity against Setaria viridis (green foxtail) assessed as inhibition at 37.5 g/hectare treated at one-leaf stage by green house assay; assay type: functional; how it was run: as §2
[37] = test system: Amaranthus retroflexus; test: Post-emergence herbicidal activity against Amaranthus retroflexus assessed as inhibition at 150 g/hectare treated at two-leaf stage by green house assay; assay type: functional; how it was run: as §1
[38] = test system: Setaria viridis; test: Post-emergence herbicidal activity against Setaria viridis (green foxtail) assessed as inhibition at 150 g/hectare treated at one-leaf stage by green house assay; assay type: functional; how it was run: as §2
[39] = test system: Eclipta prostrata; test: Post-emergence herbicidal activity against Eclipta prostrata assessed as inhibition at 37.5 g/hectare treated at two-leaf stage by green house assay; assay type: functional; how it was run: as §1
[40] = test system: Brassica juncea; test: Post-emergence herbicidal activity against Brassica juncea assessed as inhibition at 75 g/hectare treated at two-leaf stage by green house assay; assay type: functional; how it was run: as §1
[41] = test system: Echinochloa crus-galli; test: Post-emergence herbicidal activity against Echinochloa crus-galli (barnyard grass) assessed as inhibition at 37.5 g/hectare treated at one-leaf stage by green house assay; assay type: functional; how it was run: as §2
[42] = test system: Glycine max; test: Toxicity in Glycine max (soybean) plant assessed as inhibition at 150 g/hectare; assay type: organism-based; conditions: in vivo; how it was run: as §3
[43] = test system: Echinochloa crus-galli; test: Post-emergence herbicidal activity against Echinochloa crus-galli (barnyard grass) assessed as inhibition at 75 g/hectare treated at one-leaf stage by green house assay; assay type: functional; how it was run: as §2
[44] = test system: Brassica juncea; test: Post-emergence herbicidal activity against Brassica juncea assessed as inhibition at 150 g/hectare treated at two-leaf stage by green house assay; assay type: functional; how it was run: as §1
[45] = test system: Eclipta prostrata; test: Post-emergence herbicidal activity against Eclipta prostrata assessed as inhibition at 150 g/hectare treated at two-leaf stage by green house assay; assay type: functional; how it was run: as §1

In the case of `O=C(O)CNCP(=O)(O)O` [GLYPHOSATE], the inhibition at 150 g/ha [1] was 90%, the inhibition at 75 g/ha [2] was 70% and the inhibition at 150 g/ha [3] was 80%. The inhibition at 150 g/ha [4] was 100%, the inhibition at 75 g/ha [5] was 100% and the inhibition at 75 g/ha [6] was 70%. For the same compound, the inhibition at 75 g/ha [7] was 30%, the inhibition at 150 g/ha [8] was 60% and the inhibition at 150 g/ha [9] was 80%. For the same compound, the inhibition at 75 g/ha [10] was 100%, the inhibition at 75 g/ha [11] was 100% and the inhibition at 75 g/ha [12] was 90%. It also gave an inhibition at 150 g/ha [13] of 100%, an inhibition at 75 g/ha [14] of 70% and an inhibition at 150 g/ha [15] of 65%. For the same compound, the inhibition at 150 g/ha [16] was 90%, the inhibition at 75 g/ha [17] was 60% and the inhibition at 75 g/ha [18] was 60%. The inhibition at 150 g/ha [19] was 100% and the inhibition at 150 g/ha [20] was 80%.

`CC1(C)COP(=O)(C(OC(=O)COc2ccc(Cl)cc2Cl)c2ccc(Cl)cc2)OC1` (stereo unspecified) showed an inhibition at 150 g/ha [21] of 90%, an inhibition at 150 g/ha [22] of 0% and an inhibition at 150 g/ha [23] of 0%. The inhibition at 75 g/ha [24] was 50%, the inhibition at 75 g/ha [25] was 0% and the “inhibition (INH)” value [26] was 0%. For the same compound, the “inhibition (INH)” value [27] was 0%, the inhibition at 37.5 g/ha [28] was 80% and the inhibition at 75 g/ha [29] was 0%. The “inhibition (INH)” value [30] was 10%, the inhibition at 37.5 g/ha [31] was 0% and the inhibition at 75 g/ha [32] was 0%. For the same compound, the “inhibition (INH)” value [33] was 20%, the inhibition at 37.5 g/ha [34] was 30% and the inhibition at 150 g/ha [35] was 40%. For the same compound, the inhibition at 37.5 g/ha [36] was 0%, the inhibition at 150 g/ha [37] was 80% and the inhibition at 150 g/ha [38] was 0%. The inhibition at 37.5 g/ha [39] was 0%, the inhibition at 75 g/ha [40] was 90% and the inhibition at 37.5 g/ha [41] was 0%. For the same compound, the “inhibition (INH)” value [42] was 20%, the inhibition at 75 g/ha [43] was 0% and the inhibition at 150 g/ha [44] was 98%. For the same compound, the inhibition at 150 g/ha [45] was 70%.

Compound `Cc1cc(Cl)ccc1OCC(=O)OC(C)P1(=O)OCC(C)(C)CO1` (stereo unspecified) has an inhibition at 150 g/ha [21] of 100%, an inhibition at 150 g/ha [22] of 30% and an inhibition at 150 g/ha [1] of 75%. For the same compound, the inhibition at 75 g/ha [2] was 70%, the inhibition at 150 g/ha [3] was 80% and the inhibition at 150 g/ha [23] was 0%. For the same compound, the inhibition at 75 g/ha [6] was 70%, the inhibition at 75 g/ha [7] was 100% and the inhibition at 150 g/ha [8] was 100%. It also gave an inhibition at 75 g/ha [24] of 100%, an inhibition at 150 g/ha [9] of 100% and an inhibition at 75 g/ha [25] of 0%. The “inhibition (INH)” value [26] was 0%, the “inhibition (INH)” value [27] was 0% and the inhibition at 75 g/ha [10] was 100%. For the same compound, the inhibition at 37.5 g/ha [28] was 80%, the inhibition at 75 g/ha [29] was 0% and the inhibition at 75 g/ha [11] was 100%. The “inhibition (INH)” value [30] was 10%, the inhibition at 75 g/ha [12] was 100% and the inhibition at 37.5 g/ha [31] was 0%. The inhibition at 75 g/ha [32] was 85%, the “inhibition (INH)” value [33] was 20% and the inhibition at 150 g/ha [13] was 100%. The inhibition at 37.5 g/ha [34] was 80%, the inhibition at 150 g/ha [35] was 40% and the inhibition at 150 g/ha [15] was 80%. The inhibition at 37.5 g/ha [36] was 0%, the inhibition at 150 g/ha [37] was 100% and the inhibition at 150 g/ha [16] was 100%. The inhibition at 150 g/ha [38] was 0%, the inhibition at 37.5 g/ha [39] was 80% and the inhibition at 75 g/ha [17] was 80%. It also gave an inhibition at 75 g/ha [40] of 100%, an inhibition at 75 g/ha [18] of 100% and an inhibition at 37.5 g/ha [41] of 0%. For the same compound, the “inhibition (INH)” value [42] was 20%, the inhibition at 150 g/ha [19] was 100% and the inhibition at 75 g/ha [43] was 0%. The inhibition at 150 g/ha [44] was 100% and the inhibition at 150 g/ha [45] was 90%.
